Data published in ChEMBL document CHEMBL4665898, “Semisynthetic Analogs of the Antibiotic Fidaxomicin-Design, Synthesis, and Biological Evaluation” (ACS Med Chem Lett, 2020).
Values after ≈ are worked out from the molar mass of the structure shown.

Experiments:
[1] = tested on: Mycobacterium tuberculosis; assay: Antimycobacterial activity against recombinant Mycobacterium tuberculosis H37Rv expressed in green fluorescence protein by measuring increase in fluorescence after 10 days in presence of middlebrook 7H9/OADC medium by GFP reporter gene assay; type: functional; conditions: 240 h, time 10 day
Clostridioides difficile [2] = assay: Antibacterial activity against Clostridium difficile 8260 incubated for 46 hrs in anaerobic condition by CLSI-based broth microdilution assay; type: functional
Clostridioides difficile [3] = assay: Antibacterial activity against Clostridium difficile ATCC 9689 incubated for 46 hrs in anaerobic condition by CLSI-based broth microdilution assay; type: functional; conditions: ATCC 9689 = DSM 1296
Clostridioides difficile [4] = assay: Antibacterial activity against Clostridium difficile 8282 incubated for 46 hrs in anaerobic condition by CLSI-based broth microdilution assay; type: functional
Clostridioides difficile [5] = assay: Antibacterial activity against Clostridium difficile 8264 incubated for 46 hrs in anaerobic condition by CLSI-based broth microdilution assay; type: functional
Clostridioides difficile [6] = assay: Antibacterial activity against Clostridium difficile 5680 incubated for 46 hrs in anaerobic condition by CLSI-based broth microdilution assay; type: functional
[7] = Aqueous solubility of the compound in phosphate buffer at pH 7 after 5 hrs by UHPLC analysis; type: physicochemical
How it was run: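 Solid added to 1.0 mL pH 7 phosphate buffer containing 50 µg/mL caffeine internal standard until saturated. Stirred 5 h at room temperature, passed through a 0.22 µm filter, then run on C18 UHPLC with a water/MeCN + 0.1 % HCOOH gradient. Analyte/IS peak-area ratio was converted to concentration using a linear calibration from MeOH standards at 50–500 µg/mL.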

Clostridioides difficile [8] = assay: Antibacterial activity against Clostridium difficile BAA-1875 incubated for 46 hrs in anaerobic condition by CLSI-based broth microdilution assay; type: functional
Clostridioides difficile [9] = assay: Antibacterial activity against Clostridium difficile ATCC 700057 incubated for 46 hrs in anaerobic condition by CLSI-based broth microdilution assay; type: functional
Clostridioides difficile [10] = assay: Antibacterial activity against Clostridium difficile BAA-1805 incubated for 46 hrs in anaerobic condition by CLSI-based broth microdilution assay; type: functional
Clostridioides difficile [11] = assay: Antibacterial activity against Clostridium difficile under anaerobic condition by CLSI-based broth microdilution assay; type: functional
How it was run: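 Isolates streaked on Brucella agar with hemin, vitamin K and 5% sheep blood, anaerobic 35–37°C, 44–48 h. CLSI broth microdilution in Brucella broth with hemin, vitamin K, 5% laked horse blood. Test agents in DMSO, 2-fold series, 16–0.015 µg/mL. Inoculum from a 0.5 McFarland suspension diluted 1:10. Incubated anaerobically 35–37°C, read at 46 h; MIC = lowest concentration inhibiting visible growth.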

Staphylococcus aureus [12] = assay: Antibacterial activity against Staphylococcus aureus by CLSI-based broth microdilution method; type: functional
How it was run: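 S. aureus ATCC29213 grown overnight at 37 °C on MH II agar. MIC by CLSI broth dilution at about 7.5 × 10^5 CFU/well. Compounds diluted 2-fold in water from 1.0 mg/mL stocks in 50% methanol. Plates incubated overnight at 37 °C. MIC is the lowest concentration with no growth, read by eye.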

Bacillus subtilis = assay: Antibacterial activity against Bacillus subtilis DSM3256 incubated overnight by broth dilution method; type: functional
How it was run: (§1)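 Strains pre-grown overnight at 37 °C on Mueller Hinton II agar; CLSI broth dilution, inoculum about 7.5 × 10^5 CFU/well. Compounds taken from 1.0 mg/mL stocks in 50 % methanol/H2O, diluted in H2O as 2-fold series. Plates held at 37 °C overnight; MIC read visually as lowest concentration with no growth.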

Staphylococcus aureus [13] = assay: Antibacterial activity against Staphylococcus aureus ATCC 29213 incubated overnight by broth dilution method; type: functional; how it was run: as §1
Clostridioides difficile [14] = assay: Antibacterial activity against Clostridium difficile 8290 incubated for 46 hrs in anaerobic condition by CLSI-based broth microdilution assay; type: functional
Clostridioides difficile [15] = assay: Antibacterial activity against Clostridium difficile ATCC 43255 incubated for 46 hrs in anaerobic condition by CLSI-based broth microdilution assay; type: functional
Clostridioides difficile [16] = assay: Antibacterial activity against Clostridium difficile incubated for 48 hrs by microbroth dilution method; type: functional
How it was run: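 Per CLSI, anaerobic broth microdilution in Brucella broth with hemin, vitamin K and 5% laked horse blood. Isolates pre-grown anaerobically on supplemented Brucella blood agar, 35–37 °C, 44–48 h. Inoculum at 0.5 McFarland, diluted 1:10. 2-fold drug series from DMSO, 16–0.015 µg/mL. Incubated anaerobically at 35–37 °C and read at 46 h. MIC is the lowest concentration inhibiting visible growth.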

Compound: CCc1c(Cl)c(O)c(Cl)c(O)c1C(=O)O[C@@H]1[C@@H](O)[C@@H](OC)[C@@H](OC/C2=C\C=C\C[C@H](O)/C(C)=C/[C@H](CC)[C@@H](O[C@@H]3OC(C)(C)[C@@H](OC(=O)C(C)C)[C@H](O)[C@@H]3O)/C(C)=C/C(C)=C/C[C@@H]([C@@H](C)O)OC2=O)O[C@H]1C
- MIC90 [1]: 0.25 µg/mL
- MIC (Clostridioides difficile [2]): 0.06 µg/mL (≈ 0.0567 µM)
- MIC (Clostridioides difficile [3]): ≤ 0.015 µg/mL
- MIC (Clostridioides difficile [4]): 0.03 µg/mL (≈ 0.0284 µM)
- MIC (Clostridioides difficile [5]): 0.12 µg/mL (≈ 0.113 µM)
- MIC (Clostridioides difficile [6]): 0.06 µg/mL (≈ 0.0567 µM)
- solubility at 5 h [7]: 84 µg/mL (≈ 79.4 µM)
- MIC (Clostridioides difficile [8]): 0.03 µg/mL (≈ 0.0284 µM)
- MIC (Clostridioides difficile [9]): 0.03 µg/mL (≈ 0.0284 µM)
- MIC (Clostridioides difficile [10]): 0.12 µg/mL (≈ 0.113 µM)
- MIC (Clostridioides difficile [11]): 0.012 µg/mL (≈ 0.0113 µM)
- MIC (Staphylococcus aureus [12]): 2 µg/mL (≈ 1.89 µM)
- MIC (Bacillus subtilis): 8 µg/mL (≈ 7.56 µM)
- MIC (Staphylococcus aureus [13]): 8 µg/mL (≈ 7.56 µM)
- MIC (Clostridioides difficile [14]): 0.03 µg/mL (≈ 0.0284 µM)
- MIC (Clostridioides difficile [15]): 0.03 µg/mL (≈ 0.0284 µM)
- MIC (Clostridioides difficile [16]): 0.25 µg/mL (≈ 0.236 µM)
